High-throughput results (PubChem)
Compounds with a hit are over-represented: about 2.9% of the library has one in this group of screens.
Wee1 degr inh = Wee1 degradation inhibitors, primary screen, cell-based, HeLa, Wee1K328M-luciferase, luminescence; Wee1-like protein kinase (Homo sapiens), P30291; HeLa Luc-Wee1K328M stability; 100% = proteasome inhibitor MG132 effect; reporter increase, % at 5 µM; 220,000 compounds, 1.2% hits; AID 1321, 2008;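 active = activation above the mean of all tested compounds plus 3 SD, set per screening run, cut at about 8.8% in these data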;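 note: cells exposed to compound for 20 h before luminescence read; 0% = DMSO alone and 100% = MG132 at 30 µM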
Runt-CBFb FRET = inhibitors of RUNX1 Runt–CBFb binding, primary screen, biochemical, FRET, Cerulean-Runt, Venus-CBFb, uHTS; Cerulean-Runt/Venus-CBFb FRET ratio 530/480, 1 h; 220,000 compounds, 0.46% hits; Runt-related transcription factor 1 (Homo sapiens) + Core-binding factor subunit beta …; inhibition, % at 20 µM; AID 1496, 2009;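 active = inhibition over about 50% at 20 µM in the single-dose screen, limit read from the data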;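 note: 0% = DMSO wells and 100% = excess unlabeled CBFb competitor control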
Target sequence (Q01196 whole entry, looked up): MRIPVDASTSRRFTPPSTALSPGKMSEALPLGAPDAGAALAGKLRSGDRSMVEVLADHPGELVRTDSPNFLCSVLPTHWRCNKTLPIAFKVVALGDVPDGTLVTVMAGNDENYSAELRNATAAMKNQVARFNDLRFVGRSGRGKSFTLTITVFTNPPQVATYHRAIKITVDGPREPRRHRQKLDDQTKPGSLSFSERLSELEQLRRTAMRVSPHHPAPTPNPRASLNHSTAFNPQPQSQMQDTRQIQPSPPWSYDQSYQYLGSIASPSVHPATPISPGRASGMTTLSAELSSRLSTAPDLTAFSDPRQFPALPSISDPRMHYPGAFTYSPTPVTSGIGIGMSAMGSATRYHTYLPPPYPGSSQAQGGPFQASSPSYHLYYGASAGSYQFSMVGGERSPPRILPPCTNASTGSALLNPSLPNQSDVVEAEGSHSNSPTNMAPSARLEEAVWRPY
Target sequence (Q13951 whole entry, looked up): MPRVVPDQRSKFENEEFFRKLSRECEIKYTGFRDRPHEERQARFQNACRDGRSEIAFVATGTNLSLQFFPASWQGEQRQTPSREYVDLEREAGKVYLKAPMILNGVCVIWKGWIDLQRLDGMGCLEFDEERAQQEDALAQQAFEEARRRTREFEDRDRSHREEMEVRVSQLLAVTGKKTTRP
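Doses: 20 µM compound in 1% DMSO | Material: Cerulean-labeled Runt domain protein | Amount: Each fluorescent fusion protein 100 nM | Schedule: Two 1 h room-temperature incubations shielded from light | Measured by: FRET fluorescence | Evaluation: Loss of energy transfer signal | Controls: Unlabeled CBFb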
Runt-SMMHC FRET = inhibitors of RUNX1 Runt–CBFb-SMMHC binding, primary screen, biochemical, FRET, Cerulean-Runt, Venus-CBFb-SMMHC, uHTS; AID 1434, 2008; Runt-related transcription factor 1 (Homo sapiens) + Core-binding factor subunit beta …; inhibition, % at 20 µM; 220,000 compounds, 0.74% hits; Cerulean-Runt/Venus-CBFb-SMMHC FRET ratio 530/480, 1 h;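 active = mean inhibition across duplicate retests at 20 µM reaching about 50%, limit read from the data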;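 note: 0% = DMSO wells and 100% = wells with excess untagged CBFb-SMMHC; inhibitors lower the FRET ratio by blocking Runt binding to CBFb-SMMHC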
KLK7 zymogen act = proKLK7 zymogen activators, primary screen, biochemical, fluorescence intensity. Kallikrein-7 (Homo sapiens), P49862. purified proKLK7, EDANS-DABCYL substrate fluorescence; 100% is mature enzyme control, 0% vehicle. activation, % at 7 µM. 370,000 compounds, 0.9% hits. AID 652039, 2013;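 active = activation above the mean of all tested compounds plus 3 SD, computed per campaign excluding outliers beyond control limits, cut at about 13% in these data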
AI-2 QS mod = Vibrio harveyi AI-2 quorum sensing modulators, primary screen, JMH597 strain, luminescence/OD600 ratio; Vibrio harveyi JMH597 AI-2 luminescence/OD600 ratio, 9 h; active compounds read low; strain lacks LuxN and CqsS sensors; 0 = neutral-control median; activity change, % at 7.5 µM; 300,000 compounds, 0.4% hits; in the data active = activity change below about -75%, passing the limit was not always enough; inconclusive = no clear call, values can overlap the other calls;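 note: luminescence divided by OD600 gain over 9 h not by final OD600 alone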
RanGTP-Impb inh = inhibitors of RanGTP-importin-beta interaction, primary screen, biochemical, FRET, CFP-Ran, YFP-importin-beta, homogeneous; inhibition, % (no concentration beside the values); 300,000 compounds, 1.1% hits; cell-free CFP-Ran/YFP-importin-beta FRET ratio; Ran GTPase (GTP-bound) - importin-beta complex;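 active = more than half of the replicate wells show a fall in the fluorescence ratio signal beyond about 16%, limit read from the data, passing the limit was not always enough; inconclusive = exactly half of the replicate wells pass the set limit; inactive = fewer than half of replicates pass the limit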;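 note: 0% = DMSO wells and 100% = Ran loaded with GDP instead of GTP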
Wee1 stab conf = Wee1 degradation inhibitors, confirmation, cell-based, HeLa, Wee1K328M-luciferase, luminescence, triplicate; shares compounds with Wee1 degr inh; HeLa Luc-Wee1K328M degradation; vehicle 0%, proteasome-blocked wells 100%; activation, % at 5 µM; 1,100 compounds, 4% hits; AID 1410, 2008; in the data active = activation above about 8.9%
* marks the source's active call; other numbers are inactive results; ? = inconclusive; · = no result shown.

SMILES | Wee1 degr inh | Runt-CBFb FRET | Runt-SMMHC FRET | KLK7 zymogen act | AI-2 QS mod | RanGTP-Impb inh | Wee1 stab conf
O=C(/C=C\Nc1ccc(Br)cc1)c1cccnc1 | 11.0* | 2.5 | 9.0 | 0.1 | -47.0 | 1.0 | -0.4
O=C(Oc1ccc(Cl)c2cccnc12)C12CC3CC(CC(C3)C1)C2 | 2.0 | -1.8 | -1.3 | -0.2 | 13.9 | -3.5 | ·
COc1ccc(Nc2nc(S(=O)(=O)c3ccc(C)cc3)c(Cl)s2)cc1 | 11.4* | 1.6 | 0.5 | 0.1 | 18.9 | 2.3 | 1.9
O=C(Nc1ccc(N2CCOCC2)c([N+](=O)[O-])c1)c1ccco1 | 10.9* | -0.6 | -2.3 | 0.0 | 8.1 | -2.7 | 1.3
CCCCNC(=O)C1(C)CCCCN1Cc1ccc2ccccc2c1 (configuration not stated) | · | · | · | -0.6 | · | · | ·
Cc1ccc(Cn2c(=N)c(S(=O)(=O)c3ccc(Br)cc3)cc3c(=O)n4ccccc4nc32)cc1 | · | · | · | · | -1.5 | 3.2 | ·
O=C(CS(=O)(=O)c1ccccc1)N1CCc2ccccc21 | 12.2* | 0.3 | 3.7 | -1.5 | 23.3 | ? | 1.8
COC(=O)C1CCN(C(=O)/C=C/c2ccc(OC)cc2)CC1 | 11.1* | 1.9 | 1.8 | -0.3 | 22.2 | 1.6 | 10.3*
COc1ccc(CN2[C@@H](CC(C)=O)c3cc(C(F)(F)F)ccc3S2(=O)=O)cc1 | · | · | · | -0.3 | 14.8 | -2.9 | ·
Nc1[nH]c(C(=O)c2ccc(Cl)cc2)c(-c2ccc(Br)cc2)c1C(=O)c1c[nH]c2ccc(F)cc12 | · | · | · | 0.9 | · | · | ·
C=CCn1c(N)c(C(=O)Nc2ccccc2)c2nc3ccccc3nc21 | 14.8* | 4.1 | 5.1 | -5.2 | 32.0 | 17.8* | 6.1
CCOc1ccc(N(CC(=O)Nc2ccc(C)c(C)c2)S(C)(=O)=O)cc1 | · | · | · | -0.2 | 11.5 | 5.1 | ·
Cn1cc(CCOCc2ccccn2)c2ccccc21 | · | · | · | 0.5 | · | · | ·
O=C(Nc1ccon1)c1cccc(S(=O)(=O)N2CCCC2)c1 | 29.0* | -0.4 | 0.6 | 0.1 | 11.2 | ? | -0.5
O=C(Cn1cnc2ccccc2c1=O)OCC(=O)c1ccc2c(c1)OCCO2 | 11.4* | -0.8 | 0.6 | 0.6 | 1.8 | ? | 0.9
O=C(Cn1cnc2ccccc2c1=O)N1CCN(Cc2ccc(F)cc2)CC1 | · | · | · | -1.0 | · | · | ·
O=c1nc2ccc(Cl)cn2c2ccc(S(=O)(=O)N3CCCCC3)cc12 | · | · | · | -9.0 | 15.4 | 7.8 | ·
COC(=O)c1ccc(COc2ccccc2/C=C(\C#N)C(=O)Nc2ccccc2C)cc1 | 20.3* | -35.2 | -61.5 | 0.2 | 6.6 | 0.3 | -0.6
S=C(NCCN1CCOCC1)Nc1cccc(Cl)c1 | 15.0* | -1.1 | 0.8 | -0.3 | 22.5 | 3.7 | -1.0
CCOC(=O)N1CCC(N(CCN(C)C)C(=S)Nc2ccc(Oc3ccccc3)cc2)CC1 | -0.5 | 1.6 | -0.3 | 0.4 | 17.6 | -1.3 | ·
CCOC(=O)N1CCN(C(=O)C[C@H]2C[C@@]3(C(=O)OC)C(=C[C@H](COCc4ccccc4)O[C@@H]3C)N(Cc3ccc4c(c3)OCO4)C2=O)CC1 | · | · | · | 0.9 | · | · | ·
COC(=O)C(Cc1c[nH]c2ccccc12)NC(C)=O (configuration not stated) | 11.1* | -2.8 | -2.7 | 0.1 | 19.7 | 2.4 | -1.9
Cc1c(NC(=O)C(C)OC(=O)c2cccs2)c(=O)n(-c2ccccc2)n1C (configuration not stated) | 29.8* | -3.3 | 4.3 | -0.3 | 11.3 | 2.0 | -0.4
CCOc1ccc(Cc2noc3c2C(=O)CCC3)cc1OCC | 17.1* | 1.7 | 1.5 | 0.3 | 30.1 | 3.4 | 2.3
Cc1ccc(C(=O)O)cc1NC(=S)NC(=O)c1ccc(-c2ccc(Cl)cc2)o1 | 12.1* | -0.1 | 0.5 | 0.0 | 23.2 | -1.0 | 0.5
SMILES | Wee1 degr inh | Runt-CBFb FRET | Runt-SMMHC FRET | KLK7 zymogen act | AI-2 QS mod | RanGTP-Impb inh | Wee1 stab conf
CCN(CC)CCn1c(NC(=O)c2ccc(C(F)(F)F)cc2)nc2ccccc21 | 12.9* | 0.3 | -1.4 | 0.4 | 18.3 | 0.4 | 0.4
CCc1c(C)c(C#N)c2nc3ccccc3n2c1-n1nc(C)cc1C | 0.0 | -20.5 | -63.2 | 0.2 | 8.9 | -3.7 | ·
O=C(CCc1ccccc1)NCc1ccccc1 | -3.6 | -2.3 | 15.6 | 0.2 | -60.7 | · | ·
COC(=O)[C@]12C[C@H](CC(=O)NCc3ccc(C)o3)C(=O)N(Cc3ccco3)C1=C[C@H](C(C)(C)C)O[C@@H]2C | · | · | · | 0.3 | · | · | ·
S=C(Nc1cccc(Cl)c1)N1CCN(Cc2ccccc2)CC1 | 11.1* | -0.8 | -0.4 | -0.9 | -4.5 | -0.4 | 4.5
NNC(=O)Cc1cccc2ccc(Cl)cc12 | · | · | · | 0.0 | · | · | ·
CC(C)CCCN1C(N(C)C)=NC[C@@H]1Cc1ccccc1 | · | · | · | 0.3 | · | · | ·
O=C(O)c1cccnc1Sc1ccccc1Cl | -2.1 | -0.3 | -7.0 | -0.3 | -1.9 | ? | ·
O=S(=O)(c1cccs1)N1CCN(c2ccc(O)cc2)CC1 | 22.9* | 12.9 | 4.3 | -0.3 | -17.6 | -0.9 | -2.4
COc1ccccc1N1CCN(C2=Nc3cccc4cccc2c34)CC1 | 15.3* | -16.7 | -23.4 | 2.9 | 10.7 | -6.5 | 1.7
CCCCOC(=O)c1ccccc1N1C(=O)C2C3CCC(C3)C2C1=O (configuration not stated) | 12.4* | -1.8 | -3.1 | -0.3 | 7.8 | 3.9 | -2.1
COC(=O)CCN1CCc2cc(N=Nc3ccc([N+](=O)[O-])cc3)ccc21 | 0.4 | -1.5 | -9.8 | 0.3 | 12.4 | 2.8 | ·
O=c1c(Cc2c(F)cccc2Cl)c(O)ccn1CC1CCCO1 (configuration not stated) | 12.2* | 0.4 | 1.8 | -0.4 | 31.0 | -3.0 | -1.8
CCOC(=O)c1c2n(c3ccc(O)cc13)CCC2 | 11.1* | -2.5 | 2.2 | -0.7 | 0.3 | 0.9 | -0.6
O=C(Cn1cnc2cc([N+](=O)[O-])ccc2c1=O)NCc1ccccc1 | -0.5 | 2.2 | 3.9 | -0.5 | 11.3 | 3.1 | ·
